Data reported in ChEMBL document CHEMBL2417357, “Synthesis and antiprotozoal activities of benzyl phenyl ether diamidine derivatives” (Eur J Med Chem, 2013).
Activity calls are given as the source filed them. The calls are words filed in the database; no cut-off is given here.

How the values were obtained:
[1] = tested on: Trypanosoma brucei rhodesiense; assay: Antitrypanosomal activity against Trypanosoma brucei rhodesiense STIB900 infected in NMRI mouse assessed as cured animal at 5 mg/kg, ip administered for 4 days; type: functional, organism-based; set-up: dose 5 mg/kg
Procedure, shortened: (§1)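 Acute model in female NMRI mice infected with T. b. rhodesiense STIB900. Single daily doses given for four days, intraperitoneally or orally. Mice surviving 60 days post-infection without parasitaemia relapse counted as cured; result reported as cured/infected out of 4 mice per group, with mean survival in days.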

L6 = assay: Cytotoxicity against rat L6 cells after 72 hrs by Alamar blue assay; type: cell-based; settings: L6, 72 h
Procedure, shortened: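 Rat L6 myoblast cells; cytotoxic IC50 taken as the average of duplicate determinations.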

[2] = tested on: Trypanosoma brucei rhodesiense; assay: Antitrypanosomal activity against Trypanosoma brucei rhodesiense STIB900 infected in NMRI mouse assessed as mean survival days at 5 mg/kg, ip administered for 4 days; type: functional; settings: route intraperitoneal
Procedure, shortened: (§2)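 Female NMRI mice, acute infection model with T. b. rhodesiense STIB900. Compound given as a single daily dose for four days, intraperitoneally or orally. Cure means survival to 60 days post-infection without parasitaemia relapse. Mean survival recorded in days.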

Leishmania donovani = assay: Antileishmanial activity against amastigotes of Leishmania donovani MHOM/SD/62/IS-CL2D; type: functional, organism-based
Procedure, shortened: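 Axenic amastigotes of L. donovani MHOM/SD/62/IS-CL2D; IC50 taken as the average of at least two determinations.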

[3] = Selectivity index, ratio of IC50 for rat L6 cells to IC50 for amastigotes of Leishmania donovani; type: toxicity, cell-based; settings: read-out: Ratio IC50
Procedure, shortened: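 SI = IC50 in rat L6 myoblasts / IC50 against L. donovani MHOM/SD/62/IS-CL2D axenic amastigotes. The amastigote IC50 is the average of at least two determinations; the L6 IC50 is the average of duplicates.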

[4] = Selectivity index, ratio of IC50 for rat L6 cells to IC50 for chloroquine-resistant Plasmodium falciparum K1; type: toxicity, cell-based; settings: read-out: Ratio IC50
Procedure, shortened: (§3)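 SI = IC50 in rat L6 myoblasts / IC50 against the parasite (T. b. rhodesiense STIB900 or P. falciparum K1). Each IC50 is the average of duplicate determinations.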

Plasmodium falciparum = assay: Antiplasmodial activity against chloroquine-resistant Plasmodium falciparum K1; type: functional, organism-based
Procedure, shortened: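 Chloroquine-resistant K1 strain tested in vitro. IC50 is the average of duplicate determinations.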

[5] = Selectivity index, ratio of IC50 for rat L6 cells to IC50 for Trypanosoma brucei rhodesiense STIB900; type: toxicity, cell-based; settings: read-out: Ratio IC50; procedure, shortened: as §3
[6] = tested on: Trypanosoma brucei rhodesiense; assay: Antitrypanosomal activity against Trypanosoma brucei rhodesiense STIB900 after 72 hrs by Alamar blue assay; type: functional, organism-based; settings: STIB900, 72 h
[7] = tested on: Trypanosoma brucei rhodesiense; assay: Antitrypanosomal activity against Trypanosoma brucei rhodesiense STIB900 infected in NMRI mouse assessed as cured animal at 25 mg/kg, po administered for 4 days; type: functional, organism-based; set-up: dose 25 mg/kg; procedure, shortened: as §1
[8] = tested on: Trypanosoma brucei rhodesiense; assay: Antitrypanosomal activity against Trypanosoma brucei rhodesiense STIB900 infected in NMRI mouse assessed as mean survival days at 25 mg/kg, po administered for 4 days; type: functional; procedure, shortened: as §2

| SMILES | Activity [1] | IC50 (L6) [µM] | MSD [2] [days] | IC50 (Leishmania donovani) [µM] | selectivity ratio [3] | selectivity ratio [4] | IC50 (Plasmodium falciparum) [µM] | selectivity ratio [5] | IC50 [6] [µM] | Activity [7] | MSD [8] [days] |
| --- | --- | --- | --- | --- | --- | --- | --- | --- | --- | --- | --- |
| N=C(N)c1ccc(COc2c(I)cc(C(=N)N)cc2I)cc1 | inactive | 13.8 | 24.5 | 1.6 | 9 | 746 | 0.019 | 1170 | 0.012 | – | – |
| COc1cc(C(=N)N)cc(I)c1OCc1cccc(C(=N)N)c1.Cl | inactive | 18.6 | 35.75 | 6.01 | 3 | 760 | 0.0245 | 6210 | 0.003 | – | – |
| N=C(N)c1cccc(COc2ccc(C(=N)N)cc2Cl)c1 | inactive | 13.9 | 24.5 | 2.91 | 5 | 275 | 0.051 | 1900 | 0.007 | – | – |
| COc1cc(C(=N)N)cc(OC)c1OCc1ccc(C(=N)N)cc1.Cl.Cl | inactive | 209 | 15 | > 100 | < 2 | 1180 | 0.177 | 1910 | 0.11 | – | – |
| N=C(N)c1ccc(COc2c(Cl)cc(C(=N)N)cc2Cl)cc1 | inactive | 28.5 | 30.25 | 6.4 | 4 | 2020 | 0.014 | 1170 | 0.024 | – | – |
| N=C(N)c1cccc(COc2c(I)cc(C(=N)N)cc2I)c1 | inactive | 19.3 | 21.25 | 1.39 | 14 | 291 | 0.0664 | 5680 | 0.003 | – | – |
| COc1cc(C(=N)N)cc(OC)c1OCc1cccc(C(=N)N)c1.Cl.Cl | inactive | 96 | 16.25 | > 100 | < 1 | 416 | 0.231 | 524 | 0.183 | – | – |
| COc1cc(/C(N)=N/O)cc(OC)c1OCc1cccc(/C(N)=N/O)c1.Cl.Cl | – | 70.7 | – | > 100 | < 1 | < 6 | > 11.5 | < 1 | 157 | inactive | 16.5 |
| N=C(N)c1ccc(COc2ccc(C(=N)N)cc2Br)cc1 | inactive | 4.99 | 29 | 2.02 | 2 | 1250 | 0.004 | 322 | 0.016 | – | – |
| Cl.Cl.N=C(N)c1cccc(COc2ccc(C(=N)N)cc2[N+](=O)[O-])c1 | inactive | 10.8 | 23.25 | 11.3 | < 1 | 592 | 0.018 | 324 | 0.034 | – | – |
| COc1cc(/C(N)=N/O)cc(I)c1OCc1cccc(/C(N)=N/O)c1.Cl.Cl | – | 32.1 | – | > 94.5 | < 1 | < 3 | > 9.45 | < 1 | 38.7 | inactive | 20.5 |
| Cl.Cl.N/C(=N\O)c1cccc(COc2c(I)cc(/C(N)=N/O)cc2I)c1 | – | 15.8 | – | 6.63 | 2 | 2.14 | 7.38 | 1 | 13.6 | inactive | 5.75 |
| N=C(N)c1ccc(COc2ccc(C(=N)N)cc2)cc1 | inactive | 6.96 | 22.5 | 8.77 | < 14 | 89 | 0.078 | 77 | 0.091 | – | – |
| COc1cc(/C(N)=N/O)cc(OC)c1OCc1ccc(/C(N)=N/O)cc1.Cl.Cl | – | 56.8 | – | 34.1 | 1.67 | 5.11 | 11.1 | < 1 | 161 | inactive | 14.5 |
| Cl.Cl.N/C(=N\O)c1cccc(COc2ccc(/C(N)=N/O)cc2Br)c1 | – | 4.39 | – | > 100 | < 1 | < 1 | 5.8 | < 1 | 14.7 | inactive | 12.75 |
| N=C(N)c1cccc(COc2c(Cl)cc(C(=N)N)cc2Cl)c1 | inactive | 0.57 | 27.5 | 6.51 | < 1 | 3 | 0.185 | 57 | 0.01 | – | – |
| CO/N=C(\N)c1cccc(COc2c(Cl)cc(/C(N)=N/OC)cc2Cl)c1.Cl.Cl.Cl.Cl | – | 108 | – | > 50 | < 2 | 18 | 5.91 | 2 | 60.1 | inactive | 21.75 |
| CO/N=C(\N)c1cccc(COc2ccc(/C(N)=N/OC)cc2Br)c1.Cl.Cl | – | 99.4 | – | 5.66 | 17 | < 10 | > 9.96 | 1 | 79.1 | Active | >60 |
| N=C(N)c1ccc(COc2c(Br)cc(C(=N)N)cc2Br)cc1 | inactive | 21.5 | 30 | 4.09 | 5 | 849 | 0.025 | 1260 | 0.017 | – | – |
| COc1cc(/C(N)=N/O)cc(Br)c1OCc1cccc(/C(N)=N/O)c1.Cl.Cl | – | 28.9 | – | > 100 | < 1 | < 3 | > 10.4 | < 1 | 87.9 | inactive | 31.75 |
| Cl.Cl.N/C(=N\O)c1ccc(COc2ccc(/C(N)=N/O)cc2I)cc1 | – | 18.1 | – | > 100 | < 1 | 3 | 5.29 | < 1 | 25.8 | inactive | 29.75 |
| Cl.Cl.N/C(=N\O)c1cccc(COc2ccc(/C(N)=N/O)cc2I)c1 | – | 4.73 | – | > 50 | < 1 | < 1 | 7.31 | < 1 | 50.2 | inactive | 20 |
| CO/N=C(\N)c1cccc(COc2c(I)cc(/C(N)=N/OC)cc2I)c1.Cl.Cl | – | 27.5 | – | 44.2 | < 1 | < 4 | > 7.1 | 1 | 26.3 | inactive | 19.75 |
| CO/N=C(\N)c1cccc(COc2ccc(/C(N)=N/OC)cc2I)c1.Cl.Cl | – | 81 | – | > 100 | < 1 | 13 | 6.3 | 2 | 34.7 | inactive | 22.25 |
| Cl.Cl.N/C(=N\O)c1ccc(COc2ccc(/C(N)=N/O)cc2Br)cc1 | – | 6.6 | – | > 100 | < 1 | < 1 | > 11.1 | < 1 | 24 | inactive | 28.75 |
| CO/N=C(\N)c1cccc(COc2ccc(/C(N)=N/OC)cc2Cl)c1.Cl.Cl.Cl | – | 89.6 | – | > 100 | < 1 | < 9 | > 10.2 | 3 | 26.1 | inactive | 29.25 |
